Reference: ChEMBL document CHEMBL1125579, “Relative structure-inhibition analyses of the N-benzoyl and N-(phenylsulfonyl) amino acid aldose reductase inhibitors” (J Med Chem, 1991)

Target: Aldo-keto reductase family 1 member B1 (Rattus norvegicus, UniProt P07943)
Assay: Inhibitory activity against aldose reductase in rat lens
Procedure, shortened: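 Rat lens enzyme: 100 lenses from frozen rat eyes homogenized in distilled water and centrifuged at 5 °C; the supernatant was brought to 40% ammonium sulfate saturation and the freshly prepared supernatant was used. NADPH loss was read at 340 nm for 3 min.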

Compound | IC50 [µM]
Nc1ccc(C(=O)N(CC(=O)O)c2ccccc2)cc1 | 12
O=C(O)CNC(=O)c1ccc(NC(=O)c2ccccc2)cc1 | 9.6
O=C(O)CNC(=O)c1cccc2ccccc12 | 220
Cc1ccc(C(=O)N(CC(=O)O)c2ccccc2)cc1 | 3.7
CN(CC(=O)O)C(=O)c1ccc([N+](=O)[O-])cc1 | 26
Cc1ccc(C(=O)N(C)CC(=O)O)cc1 | 13
O=C(O)CNC(=O)c1ccc2ccccc2c1 | 70
CN(CC(=O)O)C(=O)c1ccc(N)cc1 | 11
O=C(O)CNC(=O)c1cccc(NC(=O)c2ccccc2)c1 | 49
O=C(O)CN(C(=O)c1ccc([N+](=O)[O-])cc1)c1ccccc1 | 0.56
COc1ccc(C(=O)N(CC(=O)O)c2ccccc2)cc1 | 3.2
CN(CC(=O)O)C(=O)c1ccc2ccccc2c1 | 19
CN(CC(=O)O)C(=O)c1ccccc1 | 23
O=C(O)CN(C(=O)c1ccc(NC(=O)c2ccccc2)cc1)c1ccccc1 | 0.24
O=C(O)CN(C(=O)c1ccc(F)cc1)c1ccccc1 | 8.2
COc1ccc(C(=O)N(C)CC(=O)O)cc1 | 6.7
O=C(O)CN(C(=O)c1ccc2ccccc2c1)c1ccccc1 | 19
CN(CC(=O)O)C(=O)c1ccc(F)cc1 | 8.8
O=C(O)CN(C(=O)c1ccccc1)c1ccccc1 | 6.3
O=C(O)CNC(=O)c1ccc(NC(=O)Cc2ccccc2)cc1 | 21
O=C(O)CN(C(=O)c1cccc2ccccc12)c1ccccc1 | 8.5
O=C(O)CNC(=O)c1ccc(NC(=O)CCc2ccccc2)cc1 | 45
CN(CC(=O)O)C(=O)c1cccc2ccccc12 | 40
CN(CC(=O)O)C(=O)c1ccc(NC(=O)c2ccccc2)cc1 | 2.8
